How the values were obtained:
Vero = experiment: In vitro cytotoxicity in vero cells.; assay type: functional, cell-based; details: Chlorocebus sabaeus
Outline: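 Uninfected Vero cells were treated with serial compound dilutions, with toxicity controls in duplicate at each concentration, and were scored visually 6 days later. Scoring was confirmed by neutral red uptake (2-3 h, 37 °C; absorbance 540 and 405 nm) expressed as percent of control. IC50 was obtained by regression analysis.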

CCRF-CEM = experiment: In vitro cytotoxicity in CEM cells.; assay type: functional, cell-based; details: Homo sapiens
[1] = system: Human immunodeficiency virus 1; experiment: In vitro antiviral activity against HIV-1 in human PBM cells.; assay type: functional, organism-based; details: Human immunodeficiency virus 1, PBMC
[2] = In vitro cytotoxicity in PBM cells.; assay type: functional, cell-based; details: Homo sapiens, PBMC
West Nile virus = experiment: In vitro antiviral activity against West Nile Virus.; assay type: functional, organism-based
Outline: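 Lightly confluent Vero cells in 96-well plates received serial compound dilutions and then 5 CCID50 of the WNV New York isolate, with test samples in triplicate. Cells were scored visually for cytopathic effect 6 days after virus exposure. Neutral red uptake (2-3 h, 37 °C; absorbance 540 and 405 nm) was used to verify the scoring. EC50 was obtained by regression on mean ratings or on percent-of-control absorbance.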

[3] = system: Human immunodeficiency virus 1; experiment: The compound was evaluated for the antiviral activity against HIV-1 in human PBM cells; assay type: functional, organism-based

SMILES | IC50 (Vero) [µM] | IC50 (CCRF-CEM) [µM] | EC50 [1] [µM] | IC50 [2] [µM] | EC50 (West Nile virus) [µM] | IC50 ([3]; Human immunodeficiency virus 1, PBMC) [µM] | IC50 ([3]; pbm) [µM]
O=c1ccn([C@@H]2C=C(CO)[C@@H](O)[C@H]2O)c(=O)[nH]1 | > 100 | > 100 | > 100 | > 100 | > 200 |  | 
Nc1ccn([C@H]2C=C(CO)[C@H](O)[C@@H]2O)c(=O)n1 | > 100 | > 100 | 58.9 | > 100 | > 200 |  | 
Nc1nc(O)c2ncn([C@@H]3C=C(CO)[C@@H](O)[C@H]3O)c2n1 | > 100 | > 100 | > 100 | > 100 | > 200 |  | 
OCC1=C[C@H](n2cnc3c(O)ncnc32)[C@@H](O)[C@H]1O | > 100 | > 100 | > 100 | > 100 | > 200 |  | 
Nc1nc(=O)n([C@@H]2C=C(CO)[C@@H](O)[C@H]2O)cc1F | 27.4 | 51.8 | 5.34 | 73.7 | 15 | 5.34 | 5.34
O=c1[nH]c(=O)n([C@@H]2C=C(CO)[C@@H](O)[C@H]2O)cc1F | > 100 | > 100 | 93.1 | > 100 | > 200 |  | 
Nc1ncnc2c1ncn2[C@H]1C=C(CO)[C@H](O)[C@@H]1O | > 100 | > 100 | > 100 | > 100 | > 200 |  | 
Cc1cn([C@@H]2C=C(CO)[C@@H](O)[C@H]2O)c(=O)[nH]c1=O | > 100 | > 100 | > 100 | > 100 | > 200 |  | 
Nc1nc(O)c2ncn([C@H]3C=C(CO)[C@H](O)[C@@H]3O)c2n1 | > 100 | > 100 | > 100 | > 100 | > 200 |  | 
Cc1cn([C@H]2C=C(CO)[C@H](O)[C@@H]2O)c(=O)[nH]c1=O | > 100 | > 100 | > 100 | > 100 | > 200 |  | 
O=c1[nH]c(=O)n([C@H]2C=C(CO)[C@H](O)[C@@H]2O)cc1F | > 100 | > 100 | > 100 | > 100 | > 200 |  | 
Nc1nc(=O)n([C@H]2C=C(CO)[C@H](O)[C@@H]2O)cc1F | > 100 | > 100 | > 100 | > 100 | > 200 |  | 
O=c1ccn([C@H]2C=C(CO)[C@H](O)[C@@H]2O)c(=O)[nH]1 | > 100 | > 100 | > 100 | > 100 | > 200 |  | 
OCC1=C[C@@H](n2cnc3c(O)ncnc32)[C@H](O)[C@@H]1O | > 100 | > 100 | > 100 | > 100 | > 200 |  | 
Nc1ccn([C@@H]2C=C(CO)[C@@H](O)[C@H]2O)c(=O)n1 | 1.95 | 0.08 | 0.06 | 6.5 | 0.2 |  | 
O=c1cnn([C@@H]2O[C@H](CO)[C@@H](O)[C@H]2O)c(=O)[nH]1 [6-AZAURIDINE] | > 100 |  |  |  | 1.2 |  | 
Nc1ncnc2c1ncn2[C@@H]1C=C(CO)[C@@H](O)[C@H]1O [NEOPLANOCIN A] | 3.5 | 1.2 | 0.1 | 44.6 | > 51 |  | 
Cc1cn([C@H]2C[C@H](N=[N+]=[N-])[C@@H](CO)O2)c(=O)[nH]c1=O [ZIDOVUDINE] |  |  | 0.004 | > 100 |  |  | 

— ChEMBL document CHEMBL1134272, “Enantiomeric synthesis of D- and L-cyclopentenyl nucleosides and their antiviral activity against HIV and West Nile virus” (J Med Chem, 2001)
